≈ marks a conversion by molar mass, not a printed value. Calls of active or inactive are those of the source. No cut-off for these calls is given here.
How the values were obtained:
[1] = molecular target: cGMP-specific 3',5'-cyclic phosphodiesterase (Homo sapiens, UniProt O76074); assay: Inhibition of human recombinant PDE5A1 using FAM-labelled cGMP as substrate after 60 mins by fluorescence polarization assay
Procedure, shortened: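 Fluorescence polarization assay, room temperature, 60 min, with 100 nM FAM-cGMP and 0.1-0.45 ng PDE5 or 22.5-250 ng PDE6. Binding agent then added for 60 min; read at ex 485/em 528 nm. Duplicates at each concentration. Activity normalized to no-compound and no-enzyme controls; IC50 from sigmoidal dose-response fit.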

[2] = Kinetic solubility of compound in phosphate buffer after 18 hrs by turbidimetric method; assay type: physicochemical; conditions: read-out: Kinetic_solubility
Procedure, shortened: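 Compound serially diluted in DMSO at 100x final and diluted 100-fold into phosphate buffered saline. After 18 h at 37°C, turbidity read at 540 nm. Turbid if absorbance exceeded blank mean + 3 SD. Result is the highest concentration showing no turbidity.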

[3] = system: Mus musculus; assay: Elevation of cGMP levels in hippocampal slices of wild type C57Bl6 mouse at 3 mg/kg, ip administered for 30 mins followed by foot shock measured at 10 to 60 secs after shock by enzyme immunoassay relative to control; assay type: functional
Procedure, shortened: (§1)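 Male and female C57Bl6 mice, 2-3 months old, 20-25 g, given i.p. drug or vehicle (2% DMSO & 2% Tween). Foot shock 30 min after dosing; killed by cervical dislocation and decapitation at 10 s, 1 min or 3 min. Hippocampi snap-frozen. cGMP measured by enzyme immunoassay in duplicate and normalised to BCA protein; n=3 per group; compared with vehicle.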

[4] = system: Liver; assay: Half life in human liver microsomes at 1 uM measured up to 60 mins by LC-MS/MS analysis; assay type: ADME, microsome; conditions: 1 h
Procedure, shortened: (§2)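 Liver microsomes incubated with test compound at 1 µM final, 37°C, after a 3 min preincubation without cofactor, alongside a testosterone control. Protein precipitated; samples analyzed by LC-MS/MS with electrospray. Peak area ratio to internal standard compared with time 0 to give % remaining. Half-life from single-phase exponential decay fit.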

[5] = system: Hippocampus; assay: Antialzheimer activity in […] transgenic mouse hippocampal slices assessed as long-term residual potentiation at 50 nM administered via bath perfusion for 10 mins prior to tetanus measured at the last 5 mins of 2 hrs recording (reference value: 137.90 +/- 10.83%); assay type: functional
Procedure, shortened: (§3)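 Acute hippocampal slices from 3–4 month old APP/PS1 transgenic mice or WT littermates. Slices received 50 nM compound or vehicle through bath perfusion for 10 min before tetanus. Residual potentiation was taken as the mean over the last 5 min of a 2 h recording. Experiments were blinded, values are SEM, and groups were compared by 2-way ANOVA for repeated measures.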

[6] = system: Mus musculus; assay: Elevation of cGMP levels in hippocampal slices of wild type C57Bl6 mouse at 10 mg/kg, ip administered for 30 mins followed by foot shock measured at 10 to 60 secs after shock by enzyme immunoassay relative to control; assay type: functional; procedure, shortened: as §1
[7] = system: Hippocampus; assay: Effect on long-term residual potentiation in wild type C57Bl6 mouse hippocampal slices at 50 nM administered via bath perfusion for 10 mins prior to tetanus measured at the last 5 mins of 2 hrs recording; assay type: ADME, tissue-based; conditions: 0.05 µM; procedure, shortened: as §3
[8] = system: Mus musculus; assay: Elevation of cGMP levels in hippocampal slices of wild type C57Bl6 mouse at 3 to 10 mg/kg, ip administered for 30 mins followed by foot shock measured at 10 to 180 secs after shock by enzyme immunoassay; assay type: functional, organism-based
Procedure, shortened: (§4)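 2-3 month old male and female C57Bl6 mice (20-25 g) dosed i.p. at 3 or 10 mg/kg in 2% DMSO & 2% Tween, or vehicle alone. Foot shock given 30 min later. Killed 10 s, 1 min or 3 min after shock. Hippocampi snap frozen. cGMP measured by enzyme immunoassay in duplicate and normalized to BCA protein. n=3 per group.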

[9] = system: Mus musculus; assay: Toxicity in wild type C57Bl6 mouse assessed as effect on freezing at 3 mg/kg, ip administered daily for 3 weeks by contextual fear memory test; assay type: organism-based; conditions: in vivo, 504 h
Procedure, shortened: (§5)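 Mice (APP/PS1 or wild-type) dosed 3 mg/kg i.p. daily for 3 weeks from age 3-4 months. Contextual fear learning scored 24 h after training as freezing (no movement except respiration) over 5 min in the training chamber. Mice tested at 3-4 months or at 6-7 months of age. Experiments blind; mean ± SEM.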

[10] = system: Mus musculus; assay: Antialzheimer activity in 3 to 4 months old APP1/PS1 transgenic mouse assessed as effect on freezing at 3 mg/kg, ip administered daily for 3 weeks measured at age of 6 to 7 months by contextual fear memory test (reference value: 15%); assay type: functional; procedure, shortened: as §5
[11] = system: Mus musculus; assay: Plasma half life in mouse at 25 mg/kg, ip measured at 0.25 hrs post dose by LC/MS analysis; assay type: ADME, organism-based; conditions: in vivo
Procedure, shortened: (§6)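 Mice given 25 mg/kg i.p., 3 animals per time point, sampled up to 2 h. Plasma taken from heparinized retro-orbital blood; brain homogenized in methanol. Both extracted with methanol plus internal standard and quantified by LC/MS against a standard curve. Half-life from single-phase exponential decay fit.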

[12] = system: Mus musculus; assay: Elevation of cGMP levels in hippocampal slices of wild type ip dosed C57Bl6 mouse administered for 30 mins followed by foot shock measured at 10 to 60 secs after shock by enzyme immunoassay; assay type: functional, organism-based; procedure, shortened: as §4
[13] = system: Mus musculus; assay: Toxicity in wild type C57Bl6 mouse assessed as effect on number of errors at 3 mg/kg, ip administered daily for 3 weeks by 2 day radial arm water maze test; assay type: organism-based; conditions: in vivo
Procedure, shortened: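 Wild-type mice given 3 mg/kg i.p. daily for 3 weeks from age 3-4 months. Tested in 2-day radial arm water maze, with a hidden platform in one of 6 arms. Errors counted, averaged per mouse over blocks of 3 trials. Blind scoring; SEM.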

[14] = system: Mus musculus; assay: Elevation of cGMP levels in hippocampal slices of wild type C57Bl6 mouse at 10 mg/kg, ip administered for 30 mins followed by foot shock measured at 180 secs after shock by enzyme immunoassay relative to control; assay type: functional; procedure, shortened: as §1
[15] = system: Mus musculus; assay: Antialzheimer activity in APP1/PS1 transgenic mouse assessed as effect on number of errors at 3 mg/kg, ip administered daily for 3 weeks by 2 day radial arm water maze test (reference value: 3); assay type: functional
[16] = system: Mus musculus; assay: Antialzheimer activity in 3 to 4 months old APP1/PS1 transgenic mouse assessed as effect on number of errors at 3 mg/kg, ip administered daily for 3 weeks measured at age of 6 to 7 months by 2 day radial arm water maze test (reference value: 2.5); assay type: functional
[17] = system: Liver; assay: Half life in mouse liver microsomes at 1 uM measured up to 60 mins by LC-MS/MS analysis; assay type: ADME, microsome; conditions: 1 h; procedure, shortened: as §2
[18] = Drug level in mouse brain at 25 mg/kg, ip measured at 0.25 hrs post dose by LC/MS analysis; assay type: ADME, organism-based; conditions: read-out: Drug uptake; procedure, shortened: as §6
[19] = system: Mus musculus; assay: Antialzheimer activity in APP1/PS1 transgenic mouse assessed as rescue contextual memory by measuring freezing at 3 mg/kg, ip administered daily for 3 weeks by contextual fear memory test (reference value: 15%); assay type: functional; procedure, shortened: as §5
[20] = system: Mus musculus; assay: Antialzheimer activity in 3 to 4 months old APP1/PS1 transgenic mouse model assessed as long-term residual potentiation in hippocampal slices at 3 mg/kg, ip administered daily for 3 weeks measured at age of 6 to 7 months (reference value: 164.11 +/- 10.36%); assay type: functional
[21] = Plasma concentration in mouse at 25 mg/kg, ip measured at 0.25 hrs post dose by LC/MS analysis; assay type: ADME, organism-based; procedure, shortened: as §6
[22] = species on record: Homo sapiens; assay: Selectivity ratio of IC50 for human recombinant PDE6C to IC50 for human recombinant PDE5A1
[23] = molecular target: Cone cGMP-specific 3',5'-cyclic phosphodiesterase subunit alpha' (Homo sapiens, UniProt P51160); assay: Inhibition of human recombinant PDE6C using FAM-labelled cGMP as substrate after 60 mins by fluorescence polarization assay
Sequence of Cone cGMP-specific 3',5'-cyclic phosphodiesterase subunit alpha' (P51160 whole entry): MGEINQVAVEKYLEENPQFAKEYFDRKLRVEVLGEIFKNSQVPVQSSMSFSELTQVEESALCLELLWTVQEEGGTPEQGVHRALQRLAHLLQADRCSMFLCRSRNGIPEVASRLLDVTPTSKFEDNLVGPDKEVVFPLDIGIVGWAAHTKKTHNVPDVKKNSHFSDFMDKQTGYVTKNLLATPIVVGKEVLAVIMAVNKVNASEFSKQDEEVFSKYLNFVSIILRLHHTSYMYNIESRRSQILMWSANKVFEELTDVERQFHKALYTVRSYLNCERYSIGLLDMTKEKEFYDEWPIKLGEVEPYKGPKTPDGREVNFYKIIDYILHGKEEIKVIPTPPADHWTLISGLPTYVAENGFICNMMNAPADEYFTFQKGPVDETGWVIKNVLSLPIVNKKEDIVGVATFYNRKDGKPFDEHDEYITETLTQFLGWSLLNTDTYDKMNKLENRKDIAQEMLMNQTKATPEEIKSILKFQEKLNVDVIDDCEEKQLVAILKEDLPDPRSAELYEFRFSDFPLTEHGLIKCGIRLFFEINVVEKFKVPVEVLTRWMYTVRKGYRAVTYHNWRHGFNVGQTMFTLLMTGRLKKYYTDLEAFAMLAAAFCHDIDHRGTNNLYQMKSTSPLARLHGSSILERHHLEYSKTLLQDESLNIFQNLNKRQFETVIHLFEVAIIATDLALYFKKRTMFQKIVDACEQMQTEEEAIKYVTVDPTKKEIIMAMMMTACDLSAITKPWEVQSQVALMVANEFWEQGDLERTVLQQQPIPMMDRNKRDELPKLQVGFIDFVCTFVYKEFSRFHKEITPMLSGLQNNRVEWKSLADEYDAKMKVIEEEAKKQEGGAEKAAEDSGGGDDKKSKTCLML

COc1ccc(CNc2c3c(nc4ccc(C#N)cc24)CCN(C)C3)cc1Cl
IC50 [1]: 0.59 nM

COc1ccc2nc3c(c(NCc4ccc(OC)c(Cl)c4)c2c1)CN(C(C)=O)CC3
IC50 [1]: 45.2 nM

CC(=O)N1CCc2nc3ccc(C#N)cc3c(NCc3ccc(F)c(Cl)c3)c2C1
IC50 [1]: 1.5 nM

COc1c(F)cc(CNc2c3c(nc4ccc(C#N)cc24)CCN(C(C)=O)C3)cc1Cl
IC50 [1]: 0.32 nM

COc1ccc(CNc2c(CO)cnc3c(C4CC4)cc(C#N)cc23)cc1Cl
solubility kinetic at 18 h [2]: < 3.9 µM

CC(=O)N1CCc2nc3ccc(C#N)cc3c(NCc3ccnc(Cl)c3)c2C1
IC50 [1]: 57 nM

COc1ccc(CNc2c3c(nc4ccc(Br)cc24)CCN(C(C)=O)C3)cc1Cl
IC50 [1]: 3.1 nM

CCN1CCc2nc3ccc(C#N)cc3c(NCc3ccc(OC)c(Cl)c3)c2C1
IC50 [1]: 0.19 nM

COc1ccc(CNc2c3c(nc4ccc(C#N)cc24)CCN(C(C)=O)C3)cc1Cl
fold change (FC) [3]: 1.5 | t1/2 [4]: 6 min | Activity [5]: 201.76% | fold change (FC) [6]: 1.7 | Activity [7]: Non-Toxic | Activity [8]: Active | solubility kinetic at 18 h [2]: > 500 µM | Activity [9]: 30% | Activity [10]: 40% | t1/2 [11]: 64.2 min | Activity [12]: Dose-dependent effect | Activity [13]: Non-Toxic | fold change (FC) [14]: 1.3 | Activity [15]: 1 | Activity [16]: 1 | t1/2 [17]: 3.2 min | concentration at 0.25 h [18]: 492 ng/g | Activity [19]: 30% | Activity [20]: 226.22% | concentration at 0.25 h [21]: 1570 ng/mL

CC(=O)N1CCc2nc3ccc(C#N)cc3c(NCc3ccc(OC(F)(F)F)c(Cl)c3)c2C1
IC50 [1]: 337 nM

CCN1Cc2nc3ccc(C#N)cc3c(NCc3ccc(OC)c(Cl)c3)c2C1=O
solubility kinetic at 18 h [2]: 3.1 µM (≈ 1.26 µg/mL) | Ratio IC50 [22]: 100 | IC50 [23]: 6.6 nM
